According to ChEMBL document CHEMBL3272210, “Effect of the solvent-dependent conformational system of hydroxyureas on predicted vs. observed log P” (J Med Chem, 1977):

Assays:
Rattus norvegicus [1] = species on record: Rattus norvegicus; experiment: Inhibition of rat hepatoma ribonucleotide reductase using ATP relative to hydroxyurea
How it was run: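 Same 32P-CDP reduction assay, 30 min, 37 °C, ATP 2.1 mM, aqueous inhibitor. Each determination includes hydroxyurea as positive control. ID50 (four levels, two trials each) is divided relative to that run's hydroxyurea ID50, and ratios are averaged across determinations.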

[2] = Octanol-water partition coefficient, log P of the compound after 72 hrs; assay type: physicochemical
How it was run: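 Known amounts (100 mg, 500 mg, 1.0 g) are shaken in equal volumes of 1-octanol and water pH 7.4 for 72 h, the optimal time. The aqueous layer is lyophilized, and the recovered compound is weighed and purity-checked. Values were cross-checked by colorimetry or UV for some compounds.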

L1210 = experiment: Antitumor activity against mouse L1210 cells xenografted in host assessed as growth inhibition treated ip for 9 days; assay type: functional
Rattus norvegicus [3] = species on record: Rattus norvegicus; experiment: Inhibition of rat hepatoma ribonucleotide reductase using ATP
How it was run: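 Partially purified rat Novikoff ascites hepatoma reductase (~0.2 mg) in pH 7 phosphate (8.3 mM) with 2.1 mM ATP, 4.2 mM MgAc2, Fe2+ (0.04 mM), 6.3 mM DTT, 1.0 μM rat thioredoxin and 0.17 mM 32P-CDP. Aqueous inhibitor is present before enzyme is added on ice, then 37 °C for 30 min. Perchloric acid stop, Dowex-50 product separation. Four concentrations, duplicate trials, ID50 by graphing/extrapolation.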

Rattus norvegicus [4] = species on record: Rattus norvegicus; experiment: Inhibition of rat hepatoma ribonucleotide reductase using ATP and Me2SO solvent relative to hydroxyurea
Rattus norvegicus [5] = species on record: Rattus norvegicus; experiment: Inhibition of rat hepatoma ribonucleotide reductase using ATP and Me2SO solvent
How it was run: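 Rat Novikoff ascites hepatoma reductase, partially purified, assayed in 8.3 mM phosphate pH 7, 2.1 mM ATP, 4.2 mM MgAc2, 0.04 mM ferrous ammonium sulfate, 6.3 mM DTT, 1.0 μM thioredoxin, 0.17 mM 32P-CDP. Inhibitor is predissolved in DMSO and diluted to 1% DMSO final, then added on ice before enzyme, followed by 30 min at 37 °C. Dowex-50 readout. ID50 extrapolated from four concentrations tested in duplicate.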

Row | Compound | Ratio (Rattus norvegicus [1]) | logP at 72 h [2] | T/C (L1210) | ID50 (Rattus norvegicus [3]) | Ratio (Rattus norvegicus [4]) | ID50 (Rattus norvegicus [5])
1 | CCN(O)C(N)=O | 1.5 | -0.1 | 168% | 170 µM |  | 
2 | CN(O)C(N)=O | 0.9 | -0.46 | 162% | 100 µM |  | 
3 | CCCNC(=O)NO | 3.8 | 0.22 | 146% | 340 µM | 3.8 | 340 µM
4 | O=C(NO)Nc1ccc(Cl)cc1 |  | 1.39 |  |  |  | 
5 | CC(C)NC(=O)NO | 19 | 0.2 | <125% | 800 µM |  | 
6 | NC(=O)NO [HYDROXYUREA] | 1 | -1.27 | 291% | 110 µM |  | 
7 | CC(C)(C)NC(=O)NO | 9.5 | 0.5 |  |  |  | 400 µM
8 | O=C(NO)Nc1ccccc1 |  | 0.41 |  |  |  | 
9 | CCCCNC(=O)NO | 6.8 | 0.32 |  |  |  | 750 µM
10 | CCNC(=O)NO |  | -0.76 | 137% |  |  | 
